This is a sample that favours compounds with a hit; in the whole collection about 3.1% have one here.
HIV Env fusion: blocks HIV Env-driven cell-cell fusion; HeLa-JRFL Env/CEM21 cell fusion, luciferase; inhibition, % at 12.3 µM; 360,000 compounds, 1.1% hits; AID 651610;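 active means mean replicate inhibition score of at least 50 and every replicate individually at or above 50; inconclusive means only one of the two criteria met; inactive means mean below 50 and not all replicates reaching 50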;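 further: 0% = plate neutral controls and 100% = maraviroc near 300 nM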
rRNA inh HTS: selective bacterial rRNA inhibition in E. coli. 350,000 compounds, 1.6% hits. GFP signal change (wild-type ribosome), % (concentration not given with the values). E. coli WT GFP vs humanized-ribosome RFP mutants, fluorescence, 24 h; stronger effect = lower value; DMSO median 0, no signal -100. AID 720706;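 active means significant combined selectivity score with lowered wild-type GFP, culture density cut under 30%, mutant RFP and density less affected; inactive means any of these conditions unmet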
miR-122 sensor: miR-122 inhibition in Huh7 cells; Huh7 miR-122 Renilla luciferase sensor, 48 h; neutral wells = 0, positive control = 100; activation (reporter increase), % at 12.5 µM; 340,000 compounds, 0.3% hits; AID 602342;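 active means mean replicate activation score at least 90 and every replicate individually at or above 90; inconclusive means only one of the two criteria met; inactive means neither criterion met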;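 further: higher luciferase means less miR-122 activity so hits act as miR-122 inhibitors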
INS-1E GSIS act: primary screen for activators of insulin secretion dependent on glucose, INS-1E cells, GLuc reporter luminescence. INS-1E GLuc reporter insulin secretion, 2-3 h. activation, % at 16.6 µM. 370,000 compounds, 0.61% hits;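 active means lowest replicate activation of at least 40%, so every replicate reaches that level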;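 further: 0% = median of neutral control wells and 100% = median of IBMX positive control wells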
CFTR F508del cor: CFTR F508del correction in bronchial cells; CFBE cells, YFP halide quenching; stimulated with forskolin plus potentiator P3; % fluorescence drop versus neutral controls; activity (quench increase), % at 7.58 µM; 350,000 compounds, 0.36% hits; AID 720511;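 active means mean added fluorescence quench of at least 8% versus neutral control, with both replicates also reaching 8%; inconclusive means only one of the mean or replicate conditions met; inactive means mean below 8% and not both replicates reaching 8%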;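 further: cells transiently co-express mutant CFTR-F508del with the halide-sensitive YFP; corrector assay measuring rescue of mutant channel to the surface after 24 h compound exposure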
Cneo AK release: Cryptococcus neoformans lysis via adenylate kinase release. C. neoformans lysis, adenylate kinase release luminescence, 4 h; normalised: neutral wells 0, clomiphene wells 100. 360,000 compounds, 0.2% hits. lysis activity, % at 15 µM. AID 651654;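 active means mean lysis activity across replicates of at least 80%, whatever share of replicates individually reach that level; inactive means mean lysis activity below 80%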
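Material: C. neoformans cells | Amount: Yeast cell density of 5 × 10^6 cells/mL | Medium: Fresh YPD growth medium | Dosing: Single dose | Times: Static 4 h at 37 °C with compound, 1 h detection | Detection: AK luminescence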
AID977621: wild-type E. coli growth inhibition versus H69 humanized strain – H69 mutant RFP, wild-type GFP, cherry-pick, dose response | 1,900 tested, under 10 active | fluorescence, 24 h | AID 977621 | activity change, negative = inhibition at 50 µM | shares compounds with rRNA inh HTS;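 active means Wild-type ribosome reporter drop at least double the humanized mutant ribosome reporter drop, growth loss under a set limit; inconclusive means no clear call, values can overlap the other calls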;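 further: wild-type GFP and H69 mutant RFP strains grown together 50/50 in each well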
AID977628: growth of wild-type and h24-humanized E. coli strains – h24 mutant RFP vs wild-type GFP, cherry-pick, dose response; shares compounds with rRNA inh HTS; E. coli WT GFP strain growth, fluorescence, 24 h; activity change, negative = inhibition at 50 µM; 1,900 tested, under 10 active;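 active means compound lowering the normal-ribosome reporter at least twice as much as the humanized-ribosome reporter, growth loss under a set limit; inconclusive means no clear call, values can overlap the other calls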;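 further: wild-type GFP and h24 humanized RFP strains co-cultured 1 to 1 per well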
* marks the source's active call; other numbers are inactive results; ? = inconclusive; · = no result shown; [ ] = remark or other dose.

SMILES	HIV Env fusion	rRNA inh HTS	miR-122 sensor	INS-1E GSIS act	CFTR F508del cor	Cneo AK release	AID977621	AID977628
CCC(CC)NC(=O)C1CCN(S(=O)(=O)c2cccs2)CC1	-63.1	·	-2.6	·	·	2.0	·	·
O=C(Nc1ccncc1)c1ccc(S(=O)(=O)Nc2ccccc2)cc1	15.9	-23.1*	50.3	-26.5	0.7	·	-19.4	?
COc1ccc(-c2ccc3c(c2)[C@@H]2[C@@H](CCN2S(=O)(=O)c2ccccc2F)[C@H](CO)N3C)cc1	·	1.8	4.1[16.7 µM]	-27.4	-1.8	-0.4	·	·
COc1ccc(NC(=O)c2cccs2)cc1C(=O)N1CCN(c2ccccc2)CC1	-2.8	-20.9*	4.5	-21.9	1.9	-0.3	-6.99	-13.9
COc1ccc(S(=O)(=O)N(C)C[C@H]2OCCCC[C@@H](C)Oc3ccc(NC(=O)Nc4ccccc4)cc3C(=O)N([C@@H](C)CO)C[C@H]2C)cc1	-5.4[16.7 µM]	-0.8	0.4[16.7 µM]	-11.0	-3.5	-0.5	·	·
CCOc1ccc(C(=O)Nc2ccccc2N2CCOCC2)cc1	·	·	46.2	7.5	·	2.2	·	·
COc1cccc(C(=O)Nc2nnc(S(=O)(=O)N(C)Cc3ccccc3)s2)c1	-3.0	-22.6*	-2.9	-32.6	0.4	13.7	-17.1	-17.9
CCCCn1c(=O)[nH]c(=O)c2c1nc(-c1ccccc1F)n2Cc1ccccc1	4.8	-25.9*	·	-6.0	0.1	·	-6.63	?
CCCCNC(=O)c1c(N)[nH]c(C(=O)c2ccccc2)c1-c1ccccn1	-10.7	-26.8*	·	-9.9	0.5	·	-2	-15.3
CC(=O)N1[C@@H]2c3cccc(=O)n3C[C@H]1[C@H](CO)[C@H]2C(=O)N[C@H](C)c1ccccc1	·	-0.4	·	-1.6	-2.2	·	·	·
COc1ccccc1N(C)S(=O)(=O)c1ccc(Cl)c(C(=O)NC2=NCCS2)c1	26.1	-29.8*	3.9	-6.0	-0.9	4.7	-15	?
COC(=O)c1nnn(-c2ccccc2)c1N	-25.0	·	9.5	·	·	-3.5	·	·
Cc1cccc(S(=O)(=O)Nc2ccc(-c3cn4ccccc4n3)cc2)c1	·	-32.5*	13.7	-0.8	-3.1	-1.6	?	·
COc1ccc(CN(C)S(=O)(=O)c2nnc(NC(=O)c3cccc(OC)c3)s2)cc1	-6.7	-8.8	-9.7	-11.3	-4.3	0.4	·	·
O=C(COC(=O)Cc1cccc(F)c1)NCCc1ccccc1	·	·	·	·	0.5	-0.3	·	·
O=C(NCc1ccccc1Cl)c1ccccc1CCc1ccccc1	15.3	-13.0	·	-10.9	1.4	·	·	·
CN1C(=O)c2cc(NC(=O)Cc3ccccc3)ccc2OC[C@H]2O[C@@H](CC(=O)NCC3CC3)CC[C@@H]21	-6.4[16.7 µM]	-4.0	16.7[16.7 µM]	-0.6	-1.7	-2.0	·	·
C=CCn1c(SCC(=O)NC2CCS(=O)(=O)C2)nnc1-c1cc2c(s1)CCC(CC)C2 (centres undefined)	23.7	·	·	-8.2	·	·	·	·
Nc1[nH]c(C(=O)c2ccccc2)c(-c2ccc(Cl)cc2)c1C(=O)NCCc1c[nH]c2ccccc12	-312.7	-18.6*	·	-11.8	1.9	·	-12.5	·
CCCNC(=O)C[C@H]1C[C@H]2c3cc(NC(=O)Nc4ccccc4)ccc3O[C@H]2[C@@H](CO)O1	44.1[16.7 µM]	-0.7	-2.4[16.7 µM]	-9.1	1.2	1.3	·	·
Cc1nn(S(=O)(=O)c2ccc(Cl)cc2)c(C)c1Sc1ccc([N+](=O)[O-])cc1	52.1	-27.9*	-5.0	-39.7	14.9*	-3.1	-2.62	·
COCCn1c(=O)[nH]c2cc(C(=O)N3CCN(Cc4ccc5c(c4)OCO5)CC3)ccc2c1=O	18.8	13.4	-5.2	10.3	-2.1	-2.3	·	·
COc1ccc(C=C(C(C)=O)C(=O)c2ccccc2)cc1	2.2	5.7	·	-14.9	-3.6	·	·	·
CC(C)c1cc(C(N)=O)c(NC(=O)C2CCC2)s1	·	-23.6*	·	16.5	-1.1	·	?	·
O=C(Cc1cccc(NC(=O)C2CCN(C(=O)CCc3ccccc3)CC2)c1)Nc1cccc(C(=O)N2CCCC2)c1	7.5	-18.8*	-8.7	6.9	-3.4	1.7	-22.9	·
SMILES	HIV Env fusion	rRNA inh HTS	miR-122 sensor	INS-1E GSIS act	CFTR F508del cor	Cneo AK release	AID977621	AID977628
O=C(CN1CC[n+]2c(-c3cccs3)csc21)c1ccc(-c2ccccc2)cc1	3.7	-41.0*	·	-32.6	-1.3	·	0.078	-2.24
CC(C)N(C(=S)NC1CC2CCC1C2)c1ccccc1 (centres undefined)	10.4	8.9	-7.4	-12.4	-6.0	-0.5	·	·
Cc1cc(C(=O)OCC(=O)Nc2cccc(S(N)(=O)=O)c2)c2ccccc2n1	-1.8	-20.2*	-2.2	36.9	-1.2	-1.2	-6.54	·
CCCNC(=O)N[C@@H]1C=C[C@H](CC(=O)NCCc2ccccc2)O[C@@H]1CO	5.1[16.7 µM]	0.3	·	-0.5	0.4	·	·	·
Cc1csc(SCc2nc3scc(-c4ccccc4)c3c(=O)[nH]2)n1	17.0	-24.0*	-9.4	2.4	-0.9	1.7	0.598	-8.46
C[C@@H]1C[C@@H]2OC(=O)[C@]3(C)[C@H]2[C@@H](OC3(C)O)[C@]2(C)C(=O)C=C[C@H]12 (some centres undefined)	-35.1	2.7	·	-11.9	-2.9	-0.4	·	·
O=C1c2ccccc2C(c2nnnn2C2CCCCC2)N1CCc1ccc(O)cc1 (centres undefined)	-15.1	-17.9*	·	11.3	-1.7	·	7.86	-5.46
COc1cccc(-c2ccc([C@@H]3[C@@H](CO)N4C(=O)CN(C(=O)CN5CCOCC5)C[C@H]34)cc2)c1	·	2.8	·	19.7	4.5	·	·	·
C[C@H]1CN([C@@H](C)CO)C(=O)Cc2cc(NC(=O)CCCCCC(=O)Nc3ccccc3N)ccc2O[C@@H]1CN(C)S(=O)(=O)c1ccc(F)cc1	-15.7[16.7 µM]	0.7	0.0[16.7 µM]	-4.0	2.2	-0.4	·	·
COc1ccc(C2=NS(=O)(=O)N(C)C(C(=O)NC(C)c3ccccc3)=C2)cc1OC (centres undefined)	-36.3	-14.3	-2.4	18.7	-1.0	-0.1	·	·
Nc1ccccc1C#CC(=O)c1ccccc1	-104.9	-22.9*	·	70.7	-4.9	-0.6	·	?
CCOC(=O)Cn1c(=NC(=O)CN2C(=O)CCC2=O)sc2cc(S(N)(=O)=O)ccc21	·	1.9	4.3	3.0	2.1	2.5	·	·
CN(C)CCNc1ncnc2c1sc1nc(N3CCCC3)c3c(c12)CC(C)(C)OC3	14.0	-20.6*	-5.6	45.7	6.5	3.1	·	-5.32
CS(=O)(=O)c1ccc(C(=O)Nc2nc(-c3ccco3)c(-c3ccco3)s2)cc1	·	-19.0*	-7.2	11.0	2.2	-2.0	-11.5	?
O=C1CCCCC1Nc1ccc(Br)cc1 (centres undefined)	10.6	-18.6*	·	-5.9	-0.7	·	-0.882	-10.8
COc1cccc(-c2ccc(NC(=O)C3CCCN(Cc4cnn(C(C)C)c4)C3)cc2)c1 (centres undefined)	-4.5	-24.2*	-5.2	-14.5	0.1	-0.8	·	-0.471
